Among the data in ChEMBL document CHEMBL4196069 (Eur J Med Chem, 2018) are IC50 and selectivity ratio values, retold here.

Where only a bound is given, the exact number is not on record here.

One data set relates to PC-3. As to the kind of experiment: Antiproliferative activity against human PC3 cells after 72 hrs by MTT assay. In kind it is functional, cell-based. As to conditions: PC-3, 72 h. The essentials:
(§1)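 Cells pre-incubated 24 h at 37 °C in humidified 5% CO2, then exposed to compounds for 72 h. MTT (5 mg/mL) was added for 4 h, formazan was dissolved in DMSO, and OD was read at 570 nm. Vehicle control was 0.1% DMSO. IC50 was calculated from inhibition ratios as the mean ± SD of three independent experiments.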
In general terms: Formazan colour is commonly taken as a measure of viable cells.

The subject of a further data set is Bel-7402. Nature of the data set: Antiproliferative activity against human Bel7402 cells after 72 hrs by MTT assay. The format is functional, cell-based. As to conditions: Bel-7402, 72 h. The essentials: as §1
In the next data set the test system is Bel7402/5-FU. Nature of the data set: Antiproliferative activity against human Bel7402/5-FU cells after 72 hrs by MTT assay. The format is functional, cell-based. The essentials: as §1
The subject of another data set is HL-60. As to the kind of experiment: Antiproliferative activity against human HL60 cells after 72 hrs by MTT assay. As to conditions: HL-60, 72 h. In kind it is functional, cell-based. The essentials:
as §1

For another data set, the system named is L02. Nature of the data set: Antiproliferative activity against human LO2 cells after 72 hrs by MTT assay. The format is cell-based. As to conditions: L02, 72 h. A digest of the protocol:
as §1

Data set [1] can be described thus: Selectivity index, ratio of IC50 for human LO2 cells to IC50 for human Bel7402 cells. The format is toxicity. As to conditions: LO2 cells versus Bel7402 cells, read-out: Ratio IC50. The essentials: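 Selectivity index = IC50(L-O2)/IC50(Bel-7402), both IC50s from the 72 h MTT assay (mean of three independent experiments).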

The IC50 is the concentration that inhibits the measured activity by half. Higher therefore signals lower potency. For `O=C(O)CCCc1ccc(N(CCCl)CCCl)cc1` [CHLORAMBUCIL], the half-inhibitory concentration (IC50) was 40.4 µM in the data set on PC-3; more than 80 µM with Bel-7402; more than 80 µM in the data set with Bel7402/5-FU; 11.6 µM in the data set with HL-60; more than 80 µM with L02.
In the case of `C[C@H]1CCC/C=C/[C@@H]2C[C@H](O)C[C@H]2[C@H](OC(=O)CCCc2ccc(N(CCCl)CCCl)cc2)/C=C/C(=O)O1`, the concentration for half-maximal inhibition (IC50) in the data set with PC-3 came to 1.37 µM; in the data set with Bel-7402, 1.93 µM; with Bel7402/5-FU it was 8.35 µM; with HL-60, 12.6 µM; with L02 it was 29.6 µM. Further, the selectivity ratio in data set [1] amounted to 15.3.
Regarding `C[C@H]1CCC/C=C/[C@@H]2C[C@H](OC(=O)CCCc3ccc(N(CCCl)CCCl)cc3)C[C@H]2[C@H](O)/C=C/C(=O)O1`, the half-maximal inhibitory concentration (IC50) worked out at 6.84 µM with PC-3; 4.86 µM in the data set on Bel-7402; 13.8 µM in the data set with Bel7402/5-FU; 34.7 µM in the data set on HL-60; 15.5 µM in the data set on L02. Moreover, the selectivity ratio in data set [1] was 3.2.
As for `C[C@H]1CCC/C=C/[C@@H]2C[C@H](OC(=O)c3ccc(N(CCCl)CCCl)cc3)C[C@H]2[C@H](OC(=O)c2ccc(N(CCCl)CCCl)cc2)/C=C/C(=O)O1`, the half-maximal inhibitory concentration (IC50) in the data set with PC-3 turned out to be 18.5 µM; in the data set with Bel-7402 it was 6.3 µM; in the data set on Bel7402/5-FU, 15.3 µM; in the data set on HL-60, 9.31 µM; with L02 it was 17.3 µM. Moreover, the selectivity ratio in data set [1] was 2.7.
In the case of `COC(=O)[C@H](Cc1ccc(N(CCCl)CCCl)cc1)NC(=O)CCC(=O)O[C@@H]1C[C@H]2[C@H](O)/C=C/C(=O)O[C@@H](C)CCC/C=C/[C@@H]2C1`, the 50% inhibitory concentration (IC50) in the data set on PC-3 is 17.6 µM; in the data set on Bel-7402 it was 1.49 µM; with Bel7402/5-FU it was 3.05 µM; in the data set with HL-60 it was 14.4 µM; in the data set on L02 it was 4.57 µM. In data set [1], the selectivity ratio worked out at 3.1.
With `COC(=O)[C@H](Cc1ccc(N(CCCl)CCCl)cc1)NC(=O)CCC(=O)O`, the IC50 is more than 80 µM in the data set on PC-3; 23.9 µM with Bel-7402; more than 80 µM with Bel7402/5-FU; 6.02 µM in the data set on HL-60; 32.9 µM in the data set with L02. Moreover, in data set [1], the selectivity ratio was 1.37.
With `COC(=O)[C@H](Cc1ccc(N(CCCl)CCCl)cc1)NC(=O)CCC(=O)O[C@@H]1/C=C/C(=O)O[C@@H](C)CCC/C=C/[C@@H]2C[C@H](O)C[C@H]21`, the concentration for half-maximal inhibition (IC50) in the data set on PC-3 came out at 14.5 µM; with Bel-7402 it was 1.37 µM; with Bel7402/5-FU, 4.6 µM; in the data set with HL-60 it was 1.52 µM; with L02 it was 5.16 µM. Also, the selectivity ratio in data set [1] came out at 3.8.
In the case of `O=c1[nH]cc(F)c(=O)[nH]1` [FLUOROURACIL], the concentration for half-maximal inhibition (IC50) with PC-3 was 23.9 µM; in the data set on Bel-7402 it was 18.5 µM; in the data set on Bel7402/5-FU, more than 80 µM; with HL-60, 2.37 µM.
Regarding `C[C@H]1CCC/C=C/[C@@H]2C[C@H](OC(=O)CCCc3ccc(N(CCCl)CCCl)cc3)C[C@H]2[C@H](OC(=O)CCCc2ccc(N(CCCl)CCCl)cc2)/C=C/C(=O)O1`, the IC50 came to 20.4 µM in the data set with PC-3; 7.25 µM with Bel-7402; 15.6 µM in the data set on Bel7402/5-FU; 67.4 µM with HL-60; 19.5 µM in the data set on L02. In addition, the selectivity ratio in data set [1] came to 2.7.
In the case of `C[C@H]1CCC/C=C/[C@@H]2C[C@H](OC(=O)c3ccc(N(CCCl)CCCl)cc3)C[C@H]2[C@H](O)/C=C/C(=O)O1`, the IC50 in the data set with PC-3 stood at 10.6 µM; in the data set on Bel-7402 it was 1.45 µM; in the data set with Bel7402/5-FU it was 4.05 µM; in the data set on HL-60, 8.25 µM; with L02, 9.51 µM. Moreover, the selectivity ratio in data set [1] turned out to be 6.6.
On to `C[C@H]1CCC/C=C/[C@@H]2C[C@H](O)C[C@H]2[C@H](O)/C=C/C(=O)O1` [BREFELDIN A], for which the IC50 in the data set with Bel-7402 is 0.024 µM; in the data set with Bel7402/5-FU it was 0.82 µM; in the data set with HL-60, 0.025 µM; with L02, less than 0.001 µM.
With `COC(=O)[C@H](Cc1ccc(N(CCCl)CCCl)cc1)NC(=O)CCC(=O)O[C@@H]1C[C@@H]2[C@H](/C=C/CCC[C@H](C)OC(=O)/C=C/[C@H]2OC(=O)CCC(=O)N[C@@H](Cc2ccc(N(CCCl)CCCl)cc2)C(=O)OC)C1`, the half-inhibitory concentration (IC50) was determined as 32.5 µM with PC-3; 4.85 µM in the data set on Bel-7402; 7.47 µM in the data set on Bel7402/5-FU; 9.37 µM with HL-60; 29.9 µM with L02. Besides, in data set [1], the selectivity ratio was determined as 6.2.
